According to ChEMBL document CHEMBL1144905, “More lipophilic dialkyldiamine-based diazeniumdiolates: synthesis, characterization, and application in preparing thromboresistant nitric oxide release polymeric coatings” (J Med Chem, 2003):

How the values were obtained:
[1] = Partition coefficient (logP); format: physicochemical; settings: octanol/water
How it was run: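 Octanol/water partition coefficient calculated with ChemDraw, not measured.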

[2] = Apparent half life period in PBS buffer; format: ADME
How it was run: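 Half-life by chemiluminescence at 37 °C. Diazeniumdiolate in 10 mM NaOH (or, if water-insoluble, in THF or NaOH/MeOH), 25–100 µL, injected into 3 mL deoxygenated 100 mM phosphate buffer pH 7.4 with 137 mM NaCl and 2.7 mM KCl. NO released, removed by nitrogen purge, read every 0.25 s to baseline. Half-life = time to release half of total possible NO.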

CCCCCCNCCCCCCN(CCCCCC)/[N+]([O-])=N/O gave a logP [1] of 6.26.

In the case of CCCCCNCCCCCCN(CCCCC)/[N+]([O-])=N/O, the half-life [2] is reported as 4.65 min and the logP [1] is reported as 5.21.

In the case of CNCCCCCCN(C)/[N+]([O-])=N/O, the half-life [2] is reported as 1.12 min and the logP [1] is reported as 0.97.

CCNCCCCCCN(CC)/[N+]([O-])=N/O showed a half-life [2] of 5.78 min and a logP [1] of 2.03.

In the case of CCCCNCCCCCCN(CCCC)/[N+]([O-])=N/O, the half-life [2] is reported as 4.95 min and the logP [1] is reported as 4.15.

CCCNCCCCCCN(CCC)/[N+]([O-])=N/O gave a half-life [2] of 5.32 min and a logP [1] of 3.09.
